From ChEMBL document CHEMBL3751707, “Silicon Incorporated Morpholine Antifungals: Design, Synthesis, and Biological Evaluation” (ACS Med Chem Lett, 2015)
Converted amounts (≈) assume the structure as drawn.

Assays:
Cryptococcus neoformans [1] = assay: Antifungal activity against Cryptococcus neoformans ATCC 34664 after 24 to 36 hrs by broth microdilution method; format: functional, organism-based
Procedure, shortened: (§1)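 CLSI broth microdilution against yeasts (M27-A3) and filamentous fungi (M38-A2). Read-outs: IC50 (concentration giving 50% growth inhibition), MIC, and MFC (minimum fungicidal concentration), all in μg/mL. Assay done twice in triplicate.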

Candida albicans [2] = assay: Effect on sterol profile of Candida albicans ATCC 24433 assessed as ergosta-7,22-dien-3-ol,(3a'22E) level at 0.25 ug/ml for 24 hrs by spectrophotometry; format: functional; settings: in the assay text read “by GC-MS” for “by spectrophotometry”
Procedure, shortened: (§2)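 C. albicans ATCC 24433 grown with subinhibitory (<MIC) compound concentrations. Cellular sterols extracted. Sterol content read spectrophotometrically by scan at 230–300 nm, and individual intermediates quantified by GC–MS. Values are average % of total sterols from two experiments, with standard error of the mean.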

Candida albicans [3] = assay: Effect on sterol profile of Candida albicans ATCC 24433 assessed as ergosterol level at 0.125 ug/ml for 24 hrs by spectrophotometry; format: functional; settings: in the assay text read “ergostenol level” for “ergosterol level”; procedure, shortened: as §2
Candida albicans [4] = assay: Effect on sterol profile of Candida albicans ATCC 24433 assessed as cholesta-8,24-dien-3-ol,4-methyl-(3a',4a') level at 0.25 ug/ml for 24 hrs by spectrophotometry (reference value: 7.19 +/- 0.65 %); format: functional; settings: in the assay text read “by GC-MS” for “by spectrophotometry”; procedure, shortened: as §2
Nakaseomyces glabratus [5] = assay: Antifungal activity against Candida glabrata NCYC 388 after 72 hrs by broth microdilution method; format: functional; settings: NCYC 388, 72 h; procedure, shortened: as §1
Candida albicans [6] = assay: Antifungal activity against Candida albicans ATCC 10231 after 72 hrs by broth microdilution method; format: functional; settings: ATCC 10231, 72 h; procedure, shortened: as §1
Candida albicans [7] = assay: Effect on sterol profile of Candida albicans ATCC 24433 assessed as squalene level at 0.25 ug/ml for 24 hrs by spectrophotometry (reference value: 7.17 +/- 0.35 %); format: functional; procedure, shortened: as §2
Candida albicans [8] = assay: Antifungal activity against Candida albicans ATCC 24433 after 24 to 36 hrs by broth microdilution method; format: functional, organism-based; procedure, shortened: as §1
Candida albicans [9] = assay: Effect on sterol profile of Candida albicans ATCC 24433 assessed as cholesta-5,24-dien-3-ol level at 0.125 ug/ml for 24 hrs by spectrophotometry (reference value: 3.58 +/- 0.52 %); format: functional; procedure, shortened: as §2
[10] = Toxicity in human RBC assessed as hemolysis upto 128 ug/ml; format: cell-based; settings: erythrocyte
Candida albicans [11] = assay: Effect on sterol profile of Candida albicans ATCC 24433 assessed as ignosterol level at 0.25 ug/ml for 24 hrs by spectrophotometry; format: functional; settings: in the assay text read “by GC-MS” for “by spectrophotometry”; procedure, shortened: as §2
Candida albicans [12] = assay: Effect on sterol profile of Candida albicans ATCC 24433 assessed as ergosterol level at 0.125 ug/ml for 24 hrs by spectrophotometry (reference value: 73.34 +/- 2.53 %); format: functional; procedure, shortened: as §2
Candida albicans [13] = assay: Effect on sterol profile of Candida albicans ATCC 24433 assessed as lichesterol level at 0.25 ug/ml for 24 hrs by spectrophotometry; format: functional; settings: in the assay text read “by GC-MS” for “by spectrophotometry”; procedure, shortened: as §2
Candida tropicalis [14] = assay: Antifungal activity against Candida tropicalis ATCC 750 after 24 to 36 hrs by broth microdilution method; format: functional, organism-based; procedure, shortened: as §1
Candida albicans [15] = assay: Effect on sterol profile of Candida albicans ATCC 24433 assessed as lichesterol level at 0.125 ug/ml for 24 hrs by spectrophotometry; format: functional; procedure, shortened: as §2
Aspergillus niger [16] = assay: Antifungal activity against Aspergillus niger ATCC 10578 after 48 hrs by broth microdilution method; format: functional, organism-based; settings: ATCC 10578, 48 h; procedure, shortened: as §1
Candida tropicalis [17] = assay: Antifungal activity against Candida tropicalis ATCC 750 after 72 hrs by broth microdilution method; format: functional; settings: ATCC 750, 72 h; procedure, shortened: as §1
Candida albicans [18] = assay: Effect on sterol profile of Candida albicans ATCC 24433 assessed as cholesta-8,24-dien-3-ol,4-methyl-(3a',4a') level at 0.125 ug/ml for 24 hrs by spectrophotometry (reference value: 7.19 +/- 0.65 %); format: functional; procedure, shortened: as §2
Candida albicans [19] = assay: Effect on sterol profile of Candida albicans ATCC 24433 assessed as ergosterol level at 0.25 ug/ml for 24 hrs by spectrophotometry; format: functional; settings: in the assay text read “ergostenol level” for “ergosterol level”; procedure, shortened: as §2
Candida albicans [20] = assay: Effect on sterol profile of Candida albicans ATCC 24433 assessed as squalene level at 0.125 ug/ml for 24 hrs by spectrophotometry (reference value: 7.17 +/- 0.35 %); format: functional; procedure, shortened: as §2
Candida albicans [21] = assay: Effect on sterol profile of Candida albicans ATCC 24433 assessed as ergosta-7,22-dien-3-ol,(3a'22E) level at 0.125 ug/ml for 24 hrs by spectrophotometry; format: functional; procedure, shortened: as §2
Aspergillus niger [22] = assay: Antifungal activity against Aspergillus niger ATCC 10578 after 72 hrs by broth microdilution method; format: functional; settings: ATCC 10578, 72 h; procedure, shortened: as §1
Cryptococcus neoformans [23] = assay: Antifungal activity against Cryptococcus neoformans ATCC 34664 after 72 hrs by broth microdilution method; format: functional; settings: ATCC 34664, 72 h; procedure, shortened: as §1
Candida albicans [24] = assay: Effect on sterol profile of Candida albicans ATCC 24433 assessed as ergosterol level at 0.25 ug/ml for 24 hrs by spectrophotometry (reference value: 73.34 +/- 2.53 %); format: functional; settings: in the assay text read “by GC-MS” for “by spectrophotometry”; procedure, shortened: as §2
Nakaseomyces glabratus [25] = assay: Antifungal activity against Candida glabrata NCYC 388 after 24 to 36 hrs by broth microdilution method; format: functional, organism-based; procedure, shortened: as §1
Candida albicans [26] = assay: Antifungal activity against Candida albicans ATCC 24433 after 72 hrs by broth microdilution method; format: functional; settings: ATCC 24433, 72 h; procedure, shortened: as §1
Candida albicans [27] = assay: Antifungal activity against Candida albicans ATCC 10231 after 24 to 36 hrs by broth microdilution method; format: functional, organism-based; procedure, shortened: as §1
HEK293 = assay: Cytotoxicity against HEK293 cells after 24 hrs by MTT assay; format: cell-based; settings: Homo sapiens, HEK293, 24 h
[28] = Toxicity in human RBC assessed as partial hemolysis at 256 ug/ml; format: cell-based; settings: erythrocyte

| IC50 (Cryptococcus neoformans [1]) [µg/mL] | MIC (Cryptococcus neoformans [1]) [µg/mL] | IC50 (Candida albicans [8]) [µg/mL] | MIC (Candida albicans [8]) [µg/mL] | IC50 (Candida tropicalis [14]) [µg/mL] | MIC (Candida tropicalis [14]) [µg/mL] | IC50 (Aspergillus niger [16]) [µg/mL] | MIC (Aspergillus niger [16]) [µg/mL] | IC50 (Nakaseomyces glabratus [25]) [µg/mL] | MIC (Nakaseomyces glabratus [25]) [µg/mL] | IC50 (Candida albicans [27]) [µg/mL] | MIC (Candida albicans [27]) [µg/mL] | SMILES | MFC (Nakaseomyces glabratus [5]) [µg/mL] | MFC (Candida albicans [6]) [µg/mL] | Activity [10] | MFC (Candida tropicalis [17]) [µg/mL] | MFC (Aspergillus niger [22]) [µg/mL] | MFC (Cryptococcus neoformans [23]) [µg/mL] | MFC (Candida albicans [26]) [µg/mL] | Activity [28] | further results |
| --- | --- | --- | --- | --- | --- | --- | --- | --- | --- | --- | --- | --- | --- | --- | --- | --- | --- | --- | --- | --- | --- |
| 0.031 (≈ 0.0976 µM) | 0.125 (≈ 0.394 µM) | 0.028 (≈ 0.0882 µM) | 1 (≈ 3.15 µM) | 0.173 (≈ 0.545 µM) | 0.5 (≈ 1.57 µM) | 0.125 (≈ 0.394 µM) | 0.5 (≈ 1.57 µM) | 0.038 (≈ 0.12 µM) | 0.125 (≈ 0.394 µM) | 0.1 (≈ 0.315 µM) | 0.25 (≈ 0.787 µM) | CCC(C)(C)c1ccc(CC(C)CN2C[C@@H](C)O[C@@H](C)C2)cc1 (some centres undefined) [AMOROLFINE] | 32 (≈ 101 µM) | 32 (≈ 101 µM) | Non-toxic | > 256 | > 256 | 64 (≈ 202 µM) | 8 (≈ 25.2 µM) |  | Activity (Candida albicans [2]): 15.81%; Activity (Candida albicans [3]): 11.56%; Activity (Candida albicans [4]): 12.03%; Activity (Candida albicans [7]): 17.08%; Activity (Candida albicans [9]): 0.44%; Activity (Candida albicans [11]): 11.11%; Activity (Candida albicans [12]): 30.16%; Activity (Candida albicans [13]): 32.13%; Activity (Candida albicans [15]): 8.26%; Activity (Candida albicans [18]): 12.26%; Activity (Candida albicans [19]): 5.71%; Activity (Candida albicans [20]): 22.04%; Activity (Candida albicans [21]): 15.28%; Activity (Candida albicans [24]): 6.13% |
| 3.77 (≈ 11.8 µM) | 8 (≈ 25.1 µM) | 1.55 (≈ 4.87 µM) | 4 (≈ 12.6 µM) | 5.87 (≈ 18.4 µM) | 16 (≈ 50.2 µM) | 1.25 (≈ 3.92 µM) | 2 (≈ 6.28 µM) | 1.63 (≈ 5.12 µM) | 2 (≈ 6.28 µM) | 1 (≈ 3.14 µM) | 2 (≈ 6.28 µM) | CNC1CCN(CC(C)Cc2ccc([Si](C)(C)C)cc2)CC1 (centres undefined) | 4 (≈ 12.6 µM) | 2 (≈ 6.28 µM) | Non-toxic | 16 (≈ 50.2 µM) | 64 (≈ 201 µM) | 8 (≈ 25.1 µM) | 8 (≈ 25.1 µM) | Toxic | IC50 (HEK293): 9.81 µg/mL (≈ 30.8 µM) |
| 0.93 (≈ 3.04 µM) | 2 (≈ 6.55 µM) | 0.396 (≈ 1.3 µM) | 1 (≈ 3.27 µM) | 0.198 (≈ 0.648 µM) | 4 (≈ 13.1 µM) | 0.25 (≈ 0.818 µM) | 0.5 (≈ 1.64 µM) | 0.196 (≈ 0.641 µM) | 0.5 (≈ 1.64 µM) | 0.19 (≈ 0.622 µM) | 0.25 (≈ 0.818 µM) | CC(Cc1ccc([Si](C)(C)C)cc1)CN1CCC(O)CC1 (centres undefined) | 8 (≈ 26.2 µM) | 4 (≈ 13.1 µM) | Non-toxic | 256 (≈ 838 µM) | 256 (≈ 838 µM) | 16 (≈ 52.4 µM) | 2 (≈ 6.55 µM) | Toxic |  |
